From the EternaBench riboswitch data

System: MS2 coat protein
Experiment: apparent Kd, MS2 coat protein; higher = weaker binding; RNA-MaP array; FMN 200 µM where present
In short: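 The apparent Kd is the median of filtered binding-curve fits, one per cluster, to green signal normalised to red-channel RNA signal and control-cluster median Fmax. The clusters were on Illumina sequencing chips, and stalled E. coli RNA polymerase had transcribed the designs on them. Titration used SNAP-549-labelled MS2 coat protein from 0.7 or 1.5 nM, doubling to 3 µM, without and then with constant ligand, in 100 mM Tris-HCl pH 7.5, 80 mM KCl, 4 mM MgCl2, BSA, DTT, yeast tRNA and Tween-20.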

[1] = designed as: OFF switch for flavin mononucleotide, no ligand
[2] = ligand present: flavin mononucleotide, designed as: OFF switch for flavin mononucleotide
[3] = designed as: ON switch for flavin mononucleotide, no ligand
[4] = ligand present: flavin mononucleotide, designed as: ON switch for flavin mononucleotide

| Sequence | apparent Kd [1] [nM] | apparent Kd [2] [nM] | apparent Kd [3] [nM] | apparent Kd [4] [nM] |
| --- | --- | --- | --- | --- |
| UGAUCUUUUGUUAGGAUAUGCUGUUGUUUUCAACAGCAGAAGGGACAUGAGGAUCACCCAUGUCUUGUCAUAAA | 12 | 16.4 | – | – |
| GCAUGUAAGUAGAAGGGCAGAUAUUUUGAUACUGCAGGAUAUGCAGAAUCAUAUCCACAUGAUAACAUGAGGAUCACCCAUGUA | 32.7 | 25.6 | – | – |
| UUUACAUGAGGAUCACCCAUGUCUUGCAAGAUGAGUUCUGGUGAGGAUAUACAUGAUAAAGAACUGUAGAAGGCACUGGGUACA | – | – | 305 | 362 |
| AGAAACUACGAGAAGGACAUGUAAAAUGCCGCAAACAUGAGGAUCACCCAUGUAGGAUAUCGUAGUUUCAGGAUCGUGAGAUCA | 6.59 | 18.1 | – | – |
| CCAGGCUUCGAGAAGGACAUGAGGAUCACCCAUGUGCGUGUGAAGCAGCCGUGAGGCUGCAUCAUGUAGGAUAUCGGAGUCUGU | 72.2 | 391 | – | – |
| UGUCGGAGCAGAGGAUAUUACAUGAGGAUCACCCAUGUAUGAACCAAUAGCUGGAAACAGUAAUGUAAGAAGGCUGCUCCGACA | 7.33 | 76.2 | – | – |
| GAUAUUUUUUGAGGAUAUUCAUACACUGUAUACGGAGAAGGCAAACAAUCAUGAGGACAUGAGGAUCACCCAUGUUGUGACCAU | – | – | 19.5 | 13.5 |
| AGGUGUAGAGGAUAUCGAGUUCUUUACAUGAGGAUCACCCAUGUCCUGGGCACCCAGGACUGAGAAGGCUACACCA | 478 | 180 | – | – |
| GGCAAUAUGUAGGAUAUCGUAUCGGAAACGAUACGAGAAGGGCAAACAUGAGGAUCACCCAUGUUCCUUAAGCC | 15 | 17.4 | – | – |
| GCCAUCGCGUGAGGAUAUGCUCCGGUUUCCGGAGCAGAAGGCAUGUCAUAAGACAUGAGGAUCACCCAUGUAGUCAAGAUGGCA | – | – | 270 | 11.4 |
| UCAUGAUGGAAGAAGGGAGUCGUGCAUAACAACUCAGGAUAUUUCACAUGAGGAUCACCCAUGUCGAAGUAACAAUGUUGAUUA | 15.9 | 28 | – | – |
| AUUCACCGAGGAUAUACAUGAGGAUCACCCAUGUAAAAGAAACGGUGCCAUCGGUCGUGUAGAAGGUGGUGUUA | 16.6 | 16.1 | – | – |
| AUAAGUGAAAGCUAAAGAUUAGCCGAGGAUAUACAUGAGGAUCACCCAUGUAAGGGUCGCCUUCUGUAGAAGGCGGCGGUCUAG | 40.5 | 76.5 | – | – |
| UUCCUCGUUGUGAGGAUAUCGUCCUCUUUUUGUUACGAGAAGGCACAUGAGGAUCACCCAUGUUUCUUGAUGUU | 16.7 | 42.3 | – | – |
| CUAAAUCAUGUAGGAUAUGCAUGGCGAAGCUACGCAGAAGGACAUGAGGAUCACCCAUGUCUGUCCGACUGCGUACAGUCGGAC | 21.6 | 114 | – | – |
| GCACUUAAGUUAGGAUAUGGAUCGGAAAACGAUCCAGAAGGAAUAUGGGAACAUGAGGAUCACCCAUGUUCCACAGACAAGUGC | – | – | 47.5 | 24.4 |
| UGUUGUAUUACAGGAUAUCUAGUAGUUUUAUUUAGAGAAGGGUAUUCACAUGAGGAUCACCCAUGUAUAUACGAGGAAGUUGUG | – | – | 38.9 | 40 |
| CCUGUGUGAGGAUAUGGUGUUGGAAAAAAGGAAUAGCUCCUCCAGAAGGCACAUGAGGAUCACCCAUGUCGUGG | 21.4 | 53.2 | – | – |
| AGUUUGUGAGGAUAUCCAAUAUAUGACAUGAGGAUCACCCAUGUUUCCACUCGUACCUCCGGAGAAGGCACUGCGA | 21.5 | 22.9 | – | – |
| UAGGUACAUGAGGAUCACCCAUGUGAGGAUAUAGUUGAAGAUUGCGAGAGGGAGAGGACUAGAAGGCACAGUGG | 50.5 | 69 | – | – |
| ACAUACAUUCGAGGAUAUCGGUGAUAAAUUUUACGAGAAGGCGAUUUACGGCAUAAUGCUGUAGACAUGAGGAUCACCCAUGUA | – | – | 71.5 | 39.2 |
| GCCAGAGCAGGAUAUCUAUAUUAUCACAUGAGGAUCACCCAUGUCCAGCGAAAGCUGGAGGGAGAAGGGCUCUGGC | 73.2 | 33.8 | – | – |
| AACAGUCUAGAGGAUAUGCUGGAUUAAAAUCUGGCAGAAGGCUGGACAUGAGGAUCACCCAUGUAAAUACUACC | 33.6 | 162 | – | – |
| GUCAGCUCGUGAGGAUAUAUAUUAACAUGAGGAUCACCCAUGUAAGAUCAGCUUCGGCAGUUAAUAUAGAAGGCACGAGCUGAC | 168 | 188 | – | – |
| CAGUACUGAGGAUAUACAUGAGGAUCACCCAUGUGCUUUAGCUAGGAUACUAGCACUAGUAGAAGGCAGUACUG | 13.9 | 23.6 | – | – |
| CCUUUGUCAGGAUAUCAGUACAGGUCGAGUUUAGACCUGUUUGAGAAGGGACAUGAGGAUCACCCAUGUAAAAC | 125 | 161 | – | – |
| UUUAUUUAGGCAGGAUAUACAUGUAUAUAUAAUUUUUUAUAUAUUAUUACAUGAGGAUCACCCAUGUAGAAGGGCCUUAUUAUA | 41.9 | 54.7 | – | – |
| AUGAGGUCAGGAUAUGCAUGGCGGGACUUGCGUCGUGGCGUGGAGAAGGGACAUGAGGAUCACCCAUGUGGAGC | 56.6 | 64.7 | – | – |

| Sequence | apparent Kd [1] [nM] | apparent Kd [2] [nM] | apparent Kd [3] [nM] | apparent Kd [4] [nM] |
| --- | --- | --- | --- | --- |
| UGUCCAUAGCAGAAGGACAUGAGGAUCACCCAUGUAAUCAUACAAAUACAUGUAGGAUAUGCUAUGGACUAAGAGCGAAAGCUC | 8.28 | 19.1 | – | – |
| AGCGGAUAACAGUAGGAUAUGGCCAACGCCACAUGAGGAUCACCCAUGUCGUACCGGCACCUGGACUAGAAGGACUGCCUCCCGC | – | – | 30.8 | 14.5 |
| GGGUACAUGGGAGGAUAUGGGAUGAUAACAUGAGGAUCACCCAUGUUAAAGAUGCCGAGAGGCAACUAGAAGGCCCAUGUACCG | – | – | 440 | 59.2 |
| AACCUAUUACAGAAGGCCAGCUACAUGAGGAUCACCCAUGUCGAGUCAUGGAGGAUAUGUAGUAAUUCACUCACAGAUGAGUAC | – | – | 28.9 | 5.78 |
| CUUUUGUGAGGAUAUCAGUAGUAAAAUAAUAAUAUUACUACUGAGAAGGCACAUGAGGAUCACCCAUGUUCCUC | 40.5 | 267 | – | – |
| UGGCCGAAGUUAGGAUAUUGGUUAGGGACGGACUAAGAAGGAGCACAUACAUGAGGAUCACCCAUGUUAGAAGGUUGUCCUCCA | 15.5 | 13.7 | – | – |
| CGGCCGGAUCGAGGAUAUAAGUCUAGGACAUGAGGAUCACCCAUGUAUGUCUUAGAAGGCGAUCCGGCCAGCCUGUUACAGGCA | – | – | 32.9 | 6.18 |
| UGGUGAAAUGUAGGAUAUGGAAAUAAAUUUUAACCAGAAGGACAUGAGGAUCACCCAUGUGAUAGAGAAUUAAUAAUAGCUCCU | 26.9 | 31.3 | – | – |
| CCGAAUGUCACAGGAUAUGGUCCGGGCACGCGACCAGAAGGGUGAUCUUACAUGAGGAUCACCCAUGUAUAGGCGUUAGGCUAC | – | – | 32.9 | 442 |
| GAGCGAGGGACAGGAUAUGCGGCGAAACUCUCCGCAGAAGGGUCGACAUGAGGAUCACCCAUGUCCUUACGCUCCAAGUAGAGG | – | – | 132 | 397 |
| CAGGAUAGAGGAUAUACAUAGAUACAGAUUCAUAUAAUCCUACAUGAGGAUCACCCAUGUAGAAGGCUAUCCUG | 15 | 46.4 | – | – |
| CAAUUUUGGAGUUCGUAUCGAUACAUGAGGAUCACCCAUGUAAAGGAUAUGAUCUAGUUUUUAGAUCAGAAGGUUACAUAGGCG | 54.9 | 25.8 | – | – |
| UUUAGUAUCUAGGAUAUCUAGUACAUAGUAUCUAGAGAAGGAGAUACAUGAGGAUCACCCAUGUUCUGUGAUCU | 210 | 36.4 | – | – |
| UGAGCCGGCACUGAGGAUAUUCAUAUUUAAACAUGAGGAUCACCCAUGUAGGCCAGAAGGCCUUGGGAGAAGGCAGGUCGGCUCU | – | – | 399 | 24.6 |
| UUAUUGUGAGGAUAUCAGGUGUGCUAGCGUACUGGUACAUCUGAGAAGGCACAUGAGGAUCACCCAUGUUCCUU | 14.3 | 37.3 | – | – |
| GCCGAAAGUGUGAGGAUAUACCUAUGGAUACAUAGGUAGAAGGCACAUGAGGAUCACCCAUGUCCAAUAACGGC | 205 | 647 | – | – |
| AAAAAGGCAGGAUAUACAAAAAAAUUUUUAAAAAAAAAAAAACAUGAGGAUCACCCAUGUAGAAGGGCCAAAAA | 54.2 | 51.7 | – | – |
| GUCGUUUAUGUAGGAUAUGCGAGGCGAGCCUAAGCAGAAGGACAUGAGGAUCACCCAUGUAUUGCGGUCUGCGUUCAGAUCGCU | 45 | 174 | – | – |
| UGCAGACGAGGAUAUAGAUUUAAGUACAUGAGGAUCACCCAUGUGCAUAUGUAUUUAGAUUUAGAAGGCGUCUGCA | 482 | 469 | – | – |
| ACAUGAUCAGGAUAUACAUGAGGAUCACCCAUGUAUAUAAAAAAAAAACUUUCUUCAUGUAGAAGGGAUCUUGU | 16.6 | 26.3 | – | – |
| GAUGGACAUGAGGAUCACCCAUGUAAGGAUAUUGAUUGUGGCUAUAAAUGGUUACGGUCGAGAAGGUACUCGUC | 82.2 | 78.8 | – | – |
| AAUUCGCGAGGAUAUACAUGAGGAUCACCCAUGUGUGUACGCAUGCACUUCAUAGGUUGUAGAAGGCGUGAGAU | 19.7 | 29.4 | – | – |
| GGGUAAAUCGGAGGAUAUCAUGUAAAUACAUGAGGAUCACCCAUGUCGAUGGAGACAUCGGAGAUUGAGAAGGCCGAUGUACCG | – | – | 175 | 9.42 |
| AAGUGCCUGUCGAUGCUCGACAUGAGGAUCACCCAUGUACAGCAGGAUAUGCAGAACUACCUCGUGCAGAAGGGCUGUACCAAU | 97.1 | 80.1 | – | – |
| AUUAUAUAGAUAGGAUAUUGAUUAUUAUUUUAACAUGAGGAUCACCCAUGUAGCCUUAUGUAUAACAAGAAGGAUCAUUUAUUA | 161 | 181 | – | – |
| AUGGACGUCGUAGGAUAUGUAGGAUUCUCGUACAUGAGGAUCACCCAUGUUGACGUCGAGGUCGGACAGAAGGGCGGUGUCUAU | – | – | 20.9 | 8.65 |
| GUAUGACAAAGUCAUACCGCUCUGACAUGAGGAUCACCCAUGUAGGAUAUAUUAAUCAAAGAUUAAUAGAAGGACAUGUUUCUU | 35.3 | 79.3 | – | – |
